# Measured values taken from ChEMBL document CHEMBL1140013, “The 1,4-naphthoquinone scaffold in the design of cysteine protease inhibitors” (Bioorg Med Chem, 2007).
# Active and inactive are the calls of the source. No cut-off for these calls is given here.
# Target: T1, Papain (Carica papaya) (UniProt P00784)
# T1 sequence (whole entry): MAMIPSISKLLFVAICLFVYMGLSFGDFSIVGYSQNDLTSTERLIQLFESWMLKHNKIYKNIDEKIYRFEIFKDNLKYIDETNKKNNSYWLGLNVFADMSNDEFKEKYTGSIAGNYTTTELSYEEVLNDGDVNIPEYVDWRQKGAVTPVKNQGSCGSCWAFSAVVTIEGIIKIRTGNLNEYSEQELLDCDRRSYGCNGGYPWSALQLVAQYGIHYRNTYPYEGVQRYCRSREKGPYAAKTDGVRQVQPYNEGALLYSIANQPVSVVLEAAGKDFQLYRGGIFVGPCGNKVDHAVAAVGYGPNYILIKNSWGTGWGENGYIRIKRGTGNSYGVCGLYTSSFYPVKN
# Assay: Inhibition of papain at 65 uM after 30 mins
# Outline: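 Papain activated 30 min at 25 °C in 50 mM potassium phosphate pH 7.0 with 2.5 mM EDTA and 2.0 mM DTT. Inhibitor in DMSO added to the enzyme in EDTA-only buffer, with control incubations run in parallel. Aliquots went into BAPA substrate in buffer with EDTA and DTT. p-Nitroaniline release read at 410 nm for 4 min at 25 °C.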
row,SMILES,inhibition [%]
1,O=C1C=CC(=O)c2ccccc21,49.5
2,O=C1C=CC(=O)c2c(O)cccc21,60.4

# Target: T1, Papain (Carica papaya)
# Assay: Inhibition of papain at 1.3 mM after 20 mins
# Outline: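 Papain was pre-incubated with inhibitor at 1.3 mM for 20 min. Residual activity on BAPA was read at 410 nm and reported as % inhibition.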
row,SMILES,inhibition [%]
1,O=C1C=C(O)C(=O)c2ccccc21,82

# Target: Cathepsin B (Bos taurus) (UniProt P07688)
# Assay: Inhibition of bovine spleen cathepsin B
# Outline: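 Cathepsin B (10 U/mL) was activated 15 min at 25 °C in 20 mM sodium acetate pH 5.0 with 1.0 mM EDTA and 30 mM DTT. It was then pre-incubated with inhibitor (DMSO stock) in acetate/EDTA buffer (Kitz–Wilson method). Aliquots were assayed on Z-S-Lys-ONp with 2.0 mM DTT, following p-nitrophenol at 326 nm for 3 min at 25 °C. k_obs came from ln(v/v0) versus time, using 4–6 inhibitor concentrations.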
row,SMILES,Kinact [µM]
1,CCOC(=O)CNC1=C(Br)C(=O)c2ccccc2C1=O,55.9
2,CCOC(=O)CNC1=CC(=O)c2ccccc2C1=O,14
3,CCOC1=CC(=O)c2ccccc2C1=O,797

# Target: Pancreatic elastase (Sus scrofa) (UniProt P08419+P00772)
# Assay: Inhibition of pig pancreatic elastase
# Type: protein assay
# Outline: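 Porcine pancreatic elastase (50 µM stock) was incubated with inhibitor (DMSO stock) in 0.1 M Hepes pH 7.2 for up to 2 h. Timed aliquots were assayed on Suc-Ala-Ala-Ala-4-nitroanilide, following absorbance at 390 nm for 50 s.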
row,SMILES,Activity
1,CCOC(=O)CNC1=C(Br)C(=O)c2ccccc2C1=O,inactive
2,O=C1C=CC(=O)c2ccccc21,inactive
3,CCOC(=O)[C@H](Cc1ccccc1)NC1=C(Br)C(=O)c2ccccc2C1=O,inactive
4,O=C1C(Cl)=C(N2CCOCC2)C(=O)c2ccccc21,inactive
5,CNC1=C(Br)C(=O)c2ccccc2C1=O,inactive
6,CNC1=CC(=O)c2ccccc2C1=O,inactive
7,CC(=O)Oc1cccc2c1C(=O)C=CC2=O,inactive
8,CCOC(=O)CNC1=C(Cl)C(=O)c2ccccc2C1=O,inactive
9,O=C1C=C(Br)C(=O)c2ccccc21,inactive
10,O=C1C=C(O)C(=O)c2ccccc21,inactive
11,CC1=CC(=O)c2ccccc2C1=O,inactive
12,CCOC(=O)[C@H](Cc1ccccc1)NC1=CC(=O)c2ccccc2C1=O,inactive
13,CCOC(=O)CNC1=CC(=O)c2ccccc2C1=O,inactive
14,CC1=CC(=O)c2c(C)ccc(C)c2C1=O,inactive
15,CC(C)CCNC(=O)[C@H](CC(C)C)NC1=CC(=O)c2ccccc2C1=O,inactive
16,CCOC1=CC(=O)c2ccccc2C1=O,inactive
17,O=C1C=CC(=O)c2c(O)cccc21,inactive
18,CCOC(=O)[C@H](Cc1ccccc1)NC1=C(Cl)C(=O)c2ccccc2C1=O,inactive
19,O=C1C(Cl)=C(Cl)C(=O)c2ccccc21,inactive
